Consider 15 molecules from ChEMBL document CHEMBL2412988, “Synthesis, pH-dependent, and plasma stability of meropenem prodrugs for potential use against drug-resistant tuberculosis” (Bioorg Med Chem, 2013).

Some results are limits rather than exact numbers.

Data set [1] can be described thus: (§1) Half life in human plasma at 5 mM by HPLC analysis. The class given is ADME, cell-free.
The nature of data set [2]: Half life in Dunkin-Hartley guinea pig plasma at 5 mM by HPLC analysis. It is filed as ADME, cell-free, Cavia porcellus. Particulars: for t1/2: 5000 µM; call rule not given here. The gist of the method: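 Pooled plasma from female Dunkin Hartley guinea pigs was pre-warmed 2 min at 37 °C, then prodrug was added from a 5.0 mM stock. Runs were in triplicate. Aliquots were taken at 0, 2.5, 5, 10, 15 and 30 min, quenched with an equal volume of acetonitrile, filtered and analysed by reversed-phase HPLC at 300 nm for half-life.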

Data set [3] can be described thus: Prodrug stability in MES buffer assessed as prodrug remaining at 100 uM after 120 mins at pH 6 by HPLC analysis. The class given is physicochemical. The following applies: pH 6, 2 h. The gist of the method: (§2)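 Meropenem or prodrug at 100 µM final (from a 5.0 mM DMSO stock) incubated at 37 °C in triplicate in simulated gastric fluid pH 1.2, 100 mM MES pH 6.0, or pH 7.4 buffer, after 2 min buffer pre-warming. Aliquots taken at 0–120 min and injected directly onto reversed-phase HPLC with UV at 300 nm. Half-life, % prodrug remaining at 120 min, or species concentration over time was reported.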

Data set [4] is described as follows: Prodrug stability in HEPES buffer assessed as prodrug remaining at 100 uM after 120 mins at pH 7.4 by HPLC analysis. Particulars: pH 7.4, 2 h. The class given is physicochemical. The gist of the method: as §2
Data set [5] in a line: Half life in simulated gastric fluid at 100 uM at pH 1.2 by HPLC analysis. It is filed as physicochemical. The following applies: for t1/2: simulated gi fluid, pH 1.2, 100 µM. The gist of the method:
as §2

In another data set the test system is Plasma. The description is as §1. The class given is ADME, cell-free. Particulars: 5000 µM.
Data set [6] is described as follows: Half life in MES buffer at 100 uM at pH 6 by HPLC analysis. It is filed as physicochemical. Particulars: pH 6, 100 µM. Summed up:
as §2

A short description of data set [7]: Half life in HEPES buffer at 100 uM at pH 7.4 by HPLC analysis. It is filed as physicochemical. Particulars: pH 7.4, 100 µM. Summed up:
as §2

Data set [8] is described as follows: Chemical stability of the compound in simulated gastric fluid assessed as compound remaining at 10 uM after 60 mins at pH 1.2. The class given is physicochemical. The following applies: read-out: Stability.
Data set [9] is described as follows: Chemical stability of the compound in simulated gastric fluid assessed as drug degradation at 10 uM after 30 mins at pH 1.2. It is filed as physicochemical. The following applies: read-out: Drug degradation.
Data set [10] is described as follows: Lipophilicity, log D of the compound. The class given is physicochemical. The following applies: octanol/water.
Data set [11] in a line: Stability in HEPES buffer assessed as prodrug conversion to 1-Benzosuberol at pH 7.4 by HPLC analysis. The class given is physicochemical.
Data set [12] can be described thus: Stability in HEPES buffer assessed as prodrug conversion to meropenem at pH 7.4 by HPLC analysis. The class given is physicochemical. The gist of the method:
as §2

As a reminder, the half-life is how long it takes for the measured level to halve. A high value points to slow loss. The term logD denotes the decadic logarithm of the distribution of all forms, ionised or not, between an organic phase and buffer at a given pH.

On to `CC(C)OC(=O)OC(C)OC(=O)C1=C(S[C@@H]2CN[C@H](C(=O)N(C)C)C2)[C@H](C)[C@@H]2[C@@H]([C@@H](C)O)C(=O)N12` (some centres not stated), for which the half-life at 5000 µM was 11 min in data set [1] and 1.4 min in [2] (Dunkin-Hartley). Also, the Stability amounted to 92% in data set [3] (2 h) and 87% in data set [4] (2 h). This molecule yielded a half-life at 100 µM in data set [5] (simulated gastric fluid, pH 1.2) of 9.8 min.
Consider `CC(C)OC(=O)OC(C)OC(=O)C1=C(S[C@@H]2CN[C@H](C(=O)N(C)C)C2)[C@H](C)[C@@H]2[C@@H]([C@@H](C)O)C(=O)N12` (single isomer, unassigned; diastereomer 1), for which the t1/2 in the data set on Plasma is given as 108 min; in [2], 6.5 min; in data set [5], 8.8 min. The figures for the Stability in data set [3] (2 h) and in data set [4] (2 h) were 94% and 90%, respectively.
As to `CC(=O)N1C[C@@H](SC2=C(C(=O)OCOC(=O)O[C@H]3CCCCc4ccccc43)N3C(=O)[C@H]([C@@H](C)O)[C@H]3[C@H]2C)C[C@H]1C(=O)N(C)C`, the t1/2 in [6] is on record as 28 min; in [5] it was 7 min; in data set [7] it was 28 min.
As to `C[C@@H](O)[C@H]1C(=O)N2C(C(=O)O)=C(S[C@@H]3CN[C@H](C(=O)N(C)C)C3)[C@H](C)[C@H]12` [MEROPENEM], the remaining at 1 h, 10 µM in data set [8] is 5%. In addition, the degraded at 0.5 h, 10 µM in data set [9] is 80%. The same molecule displayed a logD in data set [10] of less than 2.5.
For the molecule `C[C@@H](O)[C@H]1C(=O)N2C(C(=O)OCOC(=O)OC3CCc4ccccc4C3)=C(S[C@@H]3CN[C@H](C(=O)N(C)C)C3)[C@H](C)[C@H]12` (mixture of isomers), the t1/2 was 8.1 min in the data set on Plasma, 1.7 min in data set [2] and 14 min in [5]. In addition, the Stability was 93% in data set [3] and 78% in [4].
Consider `CC(OC(=O)O[C@H]1CCCCc2ccccc21)OC(=O)C1=C(S[C@@H]2CN[C@H](C(=O)N(C)C)C2)[C@H](C)[C@@H]2[C@@H]([C@@H](C)O)C(=O)N12` (mixture of isomers), for which the t1/2 is reported as 80 min in data set [6], 18 min in [5] and 64 min in [7].
With `Nc1nc(/C(=C/CC(=O)O)C(=O)N[C@@H]2C(=O)N3C(C(=O)O)=CCS[C@H]23)cs1` [CEFTIBUTEN], in data set [8], the remaining at 1 h, 10 µM is 94%.
The same measure, in the same setting: the same measure for `C[C@@H](O)[C@H]1C(=O)N2C(C(=O)O)=C([C@H]3CCCO3)S[C@H]12` [FAROPENEM]: 70%.
Regarding `C[C@@H](O)[C@H]1C(=O)N2C(C(=O)OCOC(=O)O[C@@H]3CCCCc4ccccc43)=C(S[C@@H]3CN[C@H](C(=O)N(C)C)C3)[C@H](C)[C@H]12`, the t1/2 in the data set with Plasma is given as 34 min; in data set [2], 0.9 min; in data set [5], 11 min; in data set [7], 27 min.
Take `C[C@@H](O)[C@H]1C(=O)N2C(C(=O)OCOC(=O)O[C@H]3CCCCc4ccccc43)=C(S[C@@H]3CN[C@H](C(=O)N(C)C)C3)[C@H](C)[C@H]12`: the Drug metabolism result in [11] and in [12] was “Active” throughout. For the same molecule, the t1/2 in the data set with Plasma was 44 min; in [2], 1.3 min; in data set [6] it was 32 min; in [5], 9.3 min; in data set [7], 28 min.
`C[C@@H](O)[C@H]1C(=O)N2C(C(=O)OCOC(=O)O[C@@H]3CCCc4ccccc43)=C(S[C@@H]3CN[C@H](C(=O)N(C)C)C3)[C@H](C)[C@H]12`: the t1/2 in data set [6] was determined as 0.96 min; in data set [7], 1.5 min.
`C[C@@H](O)[C@H]1C(=O)N2C(C(=O)OCOC(=O)O[C@H]3CCc4ccccc43)=C(S[C@@H]3CN[C@H](C(=O)N(C)C)C3)[C@H](C)[C@H]12` gave a t1/2 in data set [7] of less than 1 min.
Turning to `C[C@@H](O)[C@H]1C(=O)N2C(C(=O)OCOC(=O)O[C@H]3CCCc4ccccc43)=C(S[C@@H]3CN[C@H](C(=O)N(C)C)C3)[C@H](C)[C@H]12`, the figures for the t1/2 in [6] and in [7] were 0.9 min and 1.4 min, respectively.
Consider `C[C@@H](O)[C@H]1C(=O)N2C(C(=O)OCOC(=O)OC3CCCc4ccccc4C3)=C(S[C@@H]3CN[C@H](C(=O)N(C)C)C3)[C@H](C)[C@H]12` (mixture of isomers), for which the figures for the t1/2 (in the data set on Plasma; in [2]; in [5]) were 23 min, 1.9 min and 21 min, respectively. The values for the Stability in data set [3] and in [4] were 96% and 79%, respectively.
The corresponding values for `C[C@@H](O)[C@H]1C(=O)N2C(C(=O)OCOC(=O)OC3Cc4ccccc4C3)=C(S[C@@H]3CN[C@H](C(=O)N(C)C)C3)[C@H](C)[C@H]12` are 4.3 min, 0.9 min, 13 min, 96% and 70%.
